Consider 17 compounds from ChEMBL document CHEMBL1125490, “3'-Spiro nucleosides, a new class of specific human immunodeficiency virus type 1 inhibitors: synthesis and antiviral activity of [2'-5'-bis-O-(tert-butyldimethylsilyl)-beta-D-xylo- and -ribofuranose]-3'-spiro-5"-[4"-amino-1",2"-oxathiole 2",2"-dioxide] (TSAO) pyrimidine nucleosides” (J Med Chem, 1992).

The structures appear in SMILES notation. In brackets after ≈: the same amount, converted by molar mass. A value given as a limit tells only on which side of the number the result lay.

In experiment [1] the test system is Human immunodeficiency virus 1. Nature of the experiment: Concentration required to inhibit HIV-1 induced cytopathicity in human MT-4 lymphocyte cells. It counts as functional, organism-based. The gist of the method:
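MT-4 cells at 5 × 10⁵/mL were infected with HIV-1 at 100 CCID₅₀ per mL of cell suspension, then mixed 1:1 with serial dilutions of compound. After 5 days, viable cells were counted by trypan blue staining. EC₅₀ was the concentration giving 50% protection against virus-induced loss of viable cells. Values are means of at least three to five independent experiments.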

Experiment [2] relates to MT4. The experiment is described as follows: Concentration required to reduce human MT-4 cell viability by 50%. It counts as functional. The gist of the method: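 Mock-infected MT-4 cells were cultured 5 days with serial dilutions of compound, and viable cells were counted by trypan blue staining. CC₅₀ was the concentration reducing viable cell number by 50%. Values are means of at least three to five independent experiments.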

The test system of experiment [3] is MT4. The experiment is described as follows: Ratio of effective concentration to that of cytotoxic concentration against HIV-1 induced cytopathogenicity in MT-4 cells. Type of experiment: functional.
[4] abbreviates: Human immunodeficiency virus 1, Lymphocyte, read-out: EC50.
The mark [5] stands for this setting: Homo sapiens, MT4, read-out: CC50.

On to `Cc1cn([C@@H]2O[C@H](CO[Si](C)(C)C(C)(C)C)[C@@]3(OS(=O)(=O)C=C3N)[C@H]2O[Si](C)(C)C(C)(C)C)c(=O)[nH]c1=O`, for which the EC50 in experiment [1] (setting [4]) worked out at 0.034 µg/mL (≈ 0.0576 µM). Further, the CC50 in experiment [2] (setting [5]) worked out at 7.7 µg/mL (≈ 13.1 µM).

Regarding `Cc1cn([C@@H]2O[C@H](CO[Si](C)(C)C(C)(C)C)[C@]3(OS(=O)(=O)C=C3N)[C@H]2O[Si](C)(C)C(C)(C)C)c(=O)[nH]c1=O`, in experiment [1] (setting [4]), the EC50 is > 4 µg/mL. For the same compound, in experiment [2] (setting [5]), the CC50 was 18 µg/mL (≈ 30.5 µM). Moreover, in experiment [3], the Selectivity index is on record as <4.5.

On to `Cc1cn([C@@H]2O[C@H](CO[Si](C)(C)C(C)(C)C)[C@@](C#N)(OS(C)(=O)=O)[C@H]2O[Si](C)(C)C(C)(C)C)c(=O)[nH]c1=O`, for which, in experiment [1] (setting [4]), the EC50 was > 1.6 µg/mL. The CC50 in experiment [2] (setting [5]) turned out to be 4.3 µg/mL (≈ 7.29 µM). The Selectivity index in experiment [3] is <2.7.

As to `NC1=CS(=O)(=O)O[C@]12[C@@H](CO)O[C@@H](n1ccc(=O)[nH]c1=O)[C@@H]2O`, the EC50 in experiment [1] (setting [4]) was > 80 µg/mL. The CC50 in experiment [2] (setting [5]) came out at 320 µg/mL (≈ 921 µM). The Selectivity index in experiment [3] is <4.

Regarding `Cc1cn([C@H]2C[C@]3(OS(=O)(=O)C=C3N)[C@@H](CO[Si](C)(C)C(C)(C)C)O2)c(=O)[nH]c1=O`, in experiment [1] (setting [4]), the EC50 was > 0.8 µg/mL. For the same compound, in experiment [2] (setting [5]), the CC50 stood at 1.5 µg/mL (≈ 3.26 µM). In addition, the Selectivity index in experiment [3] is <1.9.

Consider `Cc1cn([C@@H]2O[C@H](CO[Si](C)(C)C(C)(C)C)[C@@]3(OS(=O)(=O)C=C3N)[C@H]2O)c(=O)[nH]c1=O`, for which the concentration giving a half-maximal response (EC50) in experiment [1] (setting [4]) is > 20 µg/mL. For the same compound, the CC50 in experiment [2] (setting [5]) turned out to be 45 µg/mL (≈ 94.6 µM). For the same compound, the Selectivity index in experiment [3] is recorded as <2.2.

On to `CC(C)(C)[Si](C)(C)O[C@H]1[C@H](n2ccc(=O)[nH]c2=O)O[C@H](CO)[C@]12OS(=O)(=O)C=C2N`, for which the concentration giving a half-maximal response (EC50) in experiment [1] (setting [4]) was > 100 µg/mL. In experiment [2] (setting [5]), the CC50 amounted to 221 µg/mL (≈ 479 µM). Moreover, in experiment [3], the Selectivity index is given as <2.

As to `Cc1cn([C@@H]2O[C@H](CO)[C@@]3(OS(=O)(=O)C=C3N)[C@H]2O[Si](C)(C)C(C)(C)C)c(=O)[nH]c1=O`, the EC50 in experiment [1] (setting [4]) is > 40 µg/mL. For the same compound, the CC50 in experiment [2] (setting [5]) was 106 µg/mL (≈ 223 µM). Also, the Selectivity index in experiment [3] was <2.6.

As for `CC(=O)Nc1ccn([C@@H]2O[C@H](CO[Si](C)(C)C(C)(C)C)[C@]3(OS(=O)(=O)C=C3N)[C@H]2O[Si](C)(C)C(C)(C)C)c(=O)n1`, in experiment [1] (setting [4]), the 50% effective concentration (EC50) was > 4 µg/mL. Moreover, the half-maximal cytotoxic concentration (CC50) in experiment [2] (setting [5]) came out at 7.1 µg/mL (≈ 11.5 µM). Further, the Selectivity index in experiment [3] is <1.8.

In the case of `Cc1cn([C@@H]2O[C@H](CO)[C@@]3(OS(=O)(=O)C=C3N)[C@H]2O)c(=O)[nH]c1=O`, in experiment [1] (setting [4]), the EC50 was > 100 µg/mL. In experiment [2] (setting [5]), the CC50 was > 100 µg/mL.

Take `CC(=O)Nc1ccn([C@@H]2O[C@H](CO[Si](C)(C)C(C)(C)C)[C@@]3(OS(=O)(=O)C=C3N)[C@H]2O[Si](C)(C)C(C)(C)C)c(=O)n1`: the EC50 in experiment [1] (setting [4]) turned out to be 0.097 µg/mL (≈ 0.157 µM). For the same compound, the half-maximal cytotoxic concentration (CC50) in experiment [2] (setting [5]) worked out at 7.5 µg/mL (≈ 12.2 µM). For the same compound, the Selectivity index in experiment [3] was found to be 77.

Regarding `Cc1cn([C@@H]2O[C@H](CO)[C@]3(OS(=O)(=O)C=C3N)[C@H]2O)c(=O)[nH]c1=O`, the concentration for a half-maximal effect (EC50) in experiment [1] (setting [4]) was > 500 µg/mL. In addition, the CC50 in experiment [2] (setting [5]) is > 500 µg/mL. Moreover, the Selectivity index in experiment [3] is on record as <1.

On to `CC(C)=CCN1Cc2cccc3[nH]c(=S)n(c23)C[C@@H]1C`, for which the EC50 in experiment [1] (setting [4]) is 0.021 µg/mL (≈ 0.0731 µM). Besides, in experiment [2] (setting [5]), the CC50 is > 20 µg/mL. Besides, the Selectivity index in experiment [3] is >952.

Turning to `CC(C)(C)[Si](C)(C)OC[C@H]1O[C@@H](n2ccc(=O)[nH]c2=O)[C@H](O[Si](C)(C)C(C)(C)C)C12OS(=O)(=O)C=C2N` (stereo in doubt; 11b), in experiment [1] (lymphocyte), the concentration giving a half-maximal response (EC50) is > 1.6 µg/mL. Further, the CC50 in experiment [2] was 3.1 µg/mL (≈ 5.38 µM). The Selectivity index in experiment [3] is on record as <2.

For `CC(C)(C)[Si](C)(C)OC[C@H]1O[C@@H](n2ccc(=O)[nH]c2=O)[C@H](O[Si](C)(C)C(C)(C)C)C12OS(=O)(=O)C=C2N` (stereo in doubt; 12b), the EC50 in experiment [1] (lymphocyte) stood at 0.114 µg/mL (≈ 0.198 µM). Moreover, in experiment [2], the CC50 was 8.3 µg/mL (≈ 14.4 µM). Moreover, in experiment [3], the Selectivity index came to 73.

For `Cc1c(Sc2ccccc2)n(COCCO)c(=O)[nH]c1=O` [HEPT], the EC50 in experiment [1] (setting [4]) amounted to 5.5 µg/mL (≈ 17.8 µM). Besides, the CC50 in experiment [2] (setting [5]) was > 200 µg/mL. Moreover, the Selectivity index in experiment [3] was >36.

Consider `Cc1ccnc2c1NC(=O)c1cccnc1N2C1CC1` [NEVIRAPINE], for which the 50% effective concentration (EC50) in experiment [1] (setting [4]) turned out to be 0.038 µg/mL (≈ 0.143 µM). Besides, in experiment [2] (setting [5]), the CC50 was > 20 µg/mL. For the same compound, the Selectivity index in experiment [3] was >526.
